Assay results of several laboratories.
Compare with care: the assays were run in different laboratories.
Target: Focal adhesion kinase 1 (PTK2, Homo sapiens, UniProt Q05397)

N[C@@H]1CCN(c2nccc(-c3cnn4ncccc34)n2)C1
remaining signal (cell-free assay; 1 µM): 97%

CC(C)(C)c1nc2c(s1)c1nc(N)ncc1c1ccc(NS(=O)(=O)c3c(F)cccc3F)c(F)c12
remaining activity (enzyme activity; inhibitor; radiometric; 1 µM): 99%

c1nc2c(Nc3ccc4c(c3)OCCO4)nc(Nc3ccc4c(c3)OCCO4)nc2[nH]1
activity vs control (enzyme activity; inhibitor; 10 µM): 58%

CNCc1ccccc1-c1csc([C@@H](C)Nc2nc(C)nc3cc(OC)c(OC)cc23)c1
remaining binding (cell-free assay; competition with immobilised ligand; 1 µM): 86%

Cc1ccc(NC(=O)c2ccc(C)c(C(F)(F)F)c2)cc1C#Cc1nn(C2CCC(O)CC2)c2ncnc(N)c12 (centres unmarked)
remaining signal (cell-free assay; 10 µM): 45%

CC(=O)Nc1c(C(C)=O)c(=O)n(C)c2nc(-c3ccc(Cl)cc3Cl)c(-c3ccc(Cl)cc3)cc12
remaining binding (cell-free assay; competition with immobilised ligand; 1 µM): 100%

Oc1cccc(-c2nc(N3CCOCC3)c3oc4ncccc4c3n2)c1
remaining signal (cell-free assay; 0.5 µM): 93.5%

Cc1cnc(NC2CCOCC2)nc1-n1cnc(C(=O)NC(CN)c2cc(F)cc(Cl)c2)c1 (centres unmarked)
remaining activity (enzyme activity; inhibitor; radiometric; 1 µM): 102%

O=C1Nc2ccc(Cl)cc2C1=Cc1cc(Cl)c(O)c(Cl)c1
remaining signal (cell-free assay; 0.5 µM): 91.5%

Cc1ccc(Nc2nccc(N(C)c3ccc4c(C)n(C)nc4c3)n2)cc1S(N)(=O)=O
inhibition (enzyme activity; inhibitor; 10 µM): 73%

COCCOc1nc(-c2ccc(Cl)nc2)nc2c1CN(C(=O)c1ncn3ccccc13)CC2
remaining binding (cell-free assay; competition with immobilised ligand; 0.1 µM): 99%

COc1cc(-c2cc(-c3ccc(N4CCNCC4)cc3)cnc2C)cc(OC)c1OC
inhibition (enzyme activity; inhibitor; 1 µM): 16%

CSc1cccnc1N1CCN(Cc2nc3ccccc3[nH]2)CC1
remaining binding (cell-free assay; competition with immobilised ligand; 1 µM): 100%

O=C(Nc1cnn(-c2csc(C(=O)NC3COC3)c2)c1)Nc1c(F)cccc1Cl
remaining activity (enzyme activity; inhibitor; 5 µM): 89%

O=S(=O)(NC1CCC(c2cc(F)ccc2F)(S(=O)(=O)c2ccc(Cl)cc2)CC1)C(F)(F)F (centres unmarked)
remaining binding (cell-free assay; competition with immobilised ligand; 1 µM): 90%

CCN(CC)c1ccc(C2=NNC(=O)CC2C)cc1[N+](=O)[O-] (centres unmarked)
remaining activity (enzyme activity; inhibitor; 10 µM): 96%

C[C@H](c1ccnc(Nc2nc3ccc(-c4cc(N(C)C)ncn4)cc3[nH]2)c1)N1CCN(C(=O)CC(F)(F)F)CC1
remaining binding (cell-free assay; competition with immobilised ligand; 0.1 µM): 100%

CC/C(=N\NC(=O)NCc1cccc(O)c1)c1ccc(O)c(C)c1O
inhibition (enzyme activity; inhibitor; 0.1 µM): -3.8%

O=C1NC(=O)c2cc(Nc3ccc(F)cc3)c(Nc3ccc(F)cc3)cc21
remaining signal (cell-free assay; 0.5 µM): 96%

Cc1[nH]c(/C=C2\C(=O)Nc3ccc(F)cc32)c(C)c1C(=O)N[C@H]1CCN(C(=O)N(C)C)C1
remaining activity (enzyme activity; inhibitor; 0.1 µM): 88%

O=C(CSc1nc2nccnc2c(=O)n1CCc1ccccc1)Nc1nccs1
inhibition (enzyme activity; inhibitor; 10 µM): 6%

CN1CC(Oc2cnc(C#N)cc2-c2ccn3nc(NC(=O)C4CC4)cc3c2)C1
inhibition (enzyme activity; inhibitor; 1 µM): 1%

COc1ccnn2ncc(-c3ccnc(N(C)C)n3)c12
remaining signal (cell-free assay; 1 µM): 100%

CCOC(=O)c1cc2cc(-c3cc(C(=O)NCc4ccc(C(=O)O)cc4)nn3C)ccc2[nH]1
remaining binding (cell-free assay; competition with immobilised ligand; 0.1 µM): 94%

COc1cc2ncnc(Nc3ccc(Oc4ccccc4)cc3C)c2cc1OC
inhibition (enzyme activity; inhibitor; 1 µM): 5%

CC(C)(O)[C@H]1CC[C@H](Nc2ccc3ncc(-c4cccc(C(F)(F)F)c4)n3n2)CC1
remaining activity (enzyme activity; inhibitor; 1 µM): 83.5%

C[C@@H]1CN(c2cc(-c3nn(C)c4ccc(OC5(C)CC5)cc34)ncn2)C[C@H](C)O1
remaining binding (cell-free assay; competition with immobilised ligand; 1 µM): 95%

CN(c1nccc(-c2cnn3ncccc23)n1)C1CC1
remaining signal (cell-free assay; 1 µM): 100%

Cc1ccc(NC(=O)c2ccc(CN3CCN(C)CC3)cc2)cc1Nc1nccc(-c2cncc(-c3oncc3C)c2)n1
remaining activity (enzyme activity; inhibitor; 0.5 µM): ≤ 50%
